# Experimental data from ChEMBL document CHEMBL1148671, “Synthesis and antibacterial activity of C12 des-methyl ketolides” (2006).
# Tests used:
# Assay type in all cases: functional
# Streptococcus pneumoniae [1] = experiment: Antibacterial activity against erythromycin-resistant Streptococcus pneumoniae mef 5654 by broth microdilution method
# Streptococcus pneumoniae [2] = experiment: Antibacterial activity against erythromycin-resistant Streptococcus pneumoniae mef S 3427 by broth microdilution method
# Haemophilus influenzae [3] = experiment: Antibacterial activity against Haemophilus influenzae 49247 by broth microdilution method
# In short: (§1)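 In vitro activity was read as the minimum inhibitory concentration (MIC) by broth microdilution and reported in μg/mL. The S. pneumoniae panel included erythromycin-resistant strains carrying mef or erm genes. Telithromycin and clarithromycin were run as comparators in every assay.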
# Haemophilus influenzae [4] = experiment: Antibacterial activity against Haemophilus influenzae 2762 by broth microdilution method; in short: as §1
# Enterococcus faecalis [5] = experiment: Antibacterial activity against Enterococcus faecalis 29212 by broth microdilution method; in short: as §1
# Enterococcus faecalis [6] = experiment: Antibacterial activity against Enterococcus faecalis bc11148-2 by broth microdilution method; in short: as §1
# Streptococcus pyogenes = experiment: Antibacterial activity against Streptococcus pyogenes 8668 by broth microdilution method; in short: as §1
# Streptococcus pneumoniae [7] = experiment: Antibacterial activity against Streptococcus pneumoniae 49619 by broth microdilution method; in short: as §1
# Staphylococcus aureus [8] = experiment: Antibacterial activity against Staphylococcus aureus 29213 by broth microdilution method; conditions: ATCC29213; in short: as §1
# Staphylococcus aureus [9] = experiment: Antibacterial activity against Staphylococcus aureus 33591 by broth microdilution method; in short: as §1
# [10] = test system: Staphylococcus epidermidis; experiment: Antibacterial activity against Staphylococcus epidermidis 14990 by broth microdilution method; in short: as §1
# [11] = test system: Staphylococcus epidermidis; experiment: Antibacterial activity against Staphylococcus epidermidis f50654 by broth microdilution method; in short: as §1
# Streptococcus pneumoniae [12] = experiment: Antibacterial activity against Streptococcus pneumoniae 297-749 by broth microdilution method; in short: as §1
# Streptococcus pneumoniae [13] = experiment: Antibacterial activity against Streptococcus pneumoniae 280-962 by broth microdilution method; in short: as §1
# Streptococcus pneumoniae [14] = experiment: Antibacterial activity against erythromycin-resistant Streptococcus pneumoniae erm 6849 by broth microdilution method
Structure (SMILES),MIC (Streptococcus pneumoniae [1]) [µg/mL],MIC (Streptococcus pneumoniae [2]) [µg/mL],MIC (Haemophilus influenzae [3]) [µg/mL],MIC (Haemophilus influenzae [4]) [µg/mL],MIC (Enterococcus faecalis [5]) [µg/mL],MIC (Enterococcus faecalis [6]) [µg/mL],MIC (Streptococcus pyogenes) [µg/mL],MIC (Streptococcus pneumoniae [7]) [µg/mL],MIC (Staphylococcus aureus [8]) [µg/mL],MIC (Staphylococcus aureus [9]) [µg/mL],MIC [10] [µg/mL],MIC [11] [µg/mL],MIC (Streptococcus pneumoniae [12]) [µg/mL],MIC (Streptococcus pneumoniae [13]) [µg/mL],MIC (Streptococcus pneumoniae [14]) [µg/mL]
CC[C@H]1OC(=O)[C@H](C)C(=O)[C@H](C)[C@@H](O[C@@H]2O[C@H](C)C[C@H](N(C)C)[C@H]2O)[C@](C)(OC)C[C@@H](C)C(=O)[C@H](C)[C@@H]2[C@@H]1OC(=O)N2CCCCn1cnc(-c2ccc(OC)nc2)c1,0.78,0.1,6.25,1.56,≤ 0.05,6.25,≤ 0.05,≤ 0.05,0.2,> 50,0.1,0.2,≤ 0.05,≤ 0.05,50
CC[C@H]1OC(=O)[C@H](C)C(=O)[C@H](C)[C@@H](O[C@@H]2O[C@H](C)C[C@H](N(C)C)[C@H]2O)[C@](C)(OC)C[C@@H](C)C(=O)[C@H](C)[C@@H]2[C@@H]1OC(=O)N2CCCC(C)(C)n1cnc(-c2cccnc2)c1,1.56,0.2,3.13,1.56,0.1,1.56,≤ 0.05,≤ 0.05,0.2,> 50,0.1,0.1,≤ 0.05,≤ 0.05,0.4
CC[C@H]1OC(=O)[C@H](C)C(=O)[C@H](C)[C@@H](O[C@@H]2O[C@H](C)C[C@H](N(C)C)[C@H]2O)[C@](C)(OC)C[C@@H](C)C(=O)[C@H](C)[C@@H]2[C@@H]1OC(=O)N2CCCCc1ccc(-c2cccnc2)s1,0.4,0.1,12.5,3.13,≤ 0.05,25,≤ 0.05,≤ 0.05,0.2,50,0.2,0.1,≤ 0.05,≤ 0.05,6.25
CC[C@H]1OC(=O)[C@H](C)C(=O)[C@H](C)[C@@H](O[C@@H]2O[C@H](C)C[C@H](N(C)C)[C@H]2O)[C@](C)(OC)C[C@@H](C)C(=O)[C@H](C)[C@@H]2[C@@H]1OC(=O)N2CCCCc1cnc(-c2cccnc2)s1,0.78,0.1,6.25,1.56,≤ 0.05,3.13,≤ 0.05,≤ 0.05,0.2,> 50,0.2,0.1,≤ 0.05,≤ 0.05,25
CC[C@H]1OC(=O)[C@H](C)C(=O)[C@H](C)[C@@H](O[C@@H]2O[C@H](C)C[C@H](N(C)C)[C@H]2O)[C@](C)(OC)C[C@@H](C)C(=O)[C@H](C)[C@@H]2[C@@H]1OC(=O)N2CCCCn1cnc(-c2ccc(C)nc2)c1,1.56,0.4,3.13,1.56,0.1,3.13,≤ 0.05,≤ 0.05,0.2,> 50,0.2,0.2,≤ 0.05,≤ 0.05,50
CC[C@H]1OC(=O)[C@H](C)C(=O)[C@H](C)[C@@H](O[C@@H]2O[C@H](C)C[C@H](N(C)C)[C@H]2O)[C@](C)(OC)C[C@@H](C)C(=O)[C@H](C)[C@@H]2[C@@H]1OC(=O)N2CCCCn1cnc(-c2cccnc2)c1,1.56,0.2,6.25,0.78,0.1,> 50,≤ 0.05,≤ 0.05,0.2,> 50,0.78,0.2,≤ 0.05,≤ 0.05,0.2
